{
  "source": "ChEMBL document CHEMBL5137075",
  "about": "“Discovery of a First-in-Class Degrader for Nuclear Receptor Binding SET Domain Protein 2 (NSD2) and Ikaros/Aiolos” (J Med Chem, 2022)",
  "key": {"[1]": {"target": "T1, Cereblon/Ikaros (Homo sapiens) (UniProt Q96SW2+Q13422)", "test": "Protac activity at CRBN/IKZF1 in human KMS-11 cells assessed as induction of IKZF1 degradation at 2.5 uM incubated for 72 hrs by Western blot analysis", "assay_type": "cell-based", "procedure,_shortened": "(§1)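 KMS11 or H929 myeloma cells were treated with DMSO or 2.5 μM for 72 h. IKZF1 and IKZF3 were measured by Western blot with GAPDH as loading control, representative of two independent experiments.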"}, "[2]": {"target": "T1, Cereblon/Ikaros (Homo sapiens)", "test": "Protac activity at CRBN/IKZF1 in human NCI-H929 cells assessed as induction of IKZF1 degradation at 2.5 uM incubated for 72 hrs by Western blot analysis", "assay_type": "cell-based", "procedure,_shortened": "as §1"}, "[3]": {"target": "T2, Protein cereblon/Zinc finger protein Aiolos (Homo sapiens) (UniProt Q96SW2+Q9UKT9)", "test": "Protac activity at CRBN/IKZF3 in human KMS-11 cells assessed as induction of IKZF3 degradation at 2.5 uM incubated for 72 hrs by Western blot analysis", "assay_type": "cell-based", "procedure,_shortened": "as §1"}, "[4]": {"target": "T2, Protein cereblon/Zinc finger protein Aiolos (Homo sapiens)", "test": "Protac activity at CRBN/IKZF3 in human NCI-H929 cells assessed as induction of IKZF3 degradation at 2.5 uM incubated for 72 hrs by Western blot analysis", "assay_type": "cell-based", "procedure,_shortened": "as §1"}, "[5]": {"target": "von Hippel-Lindau disease tumor suppressor/Histone-lysine N-methyltransferase NSD2 (Homo sapiens) (UniProt O96028+P40337)", "test": "Protac activity at VHL E3 ligase/ NSD2 PWWP1 domain (208 to 369 residues) in HEK293FT cells assessed as induction of NSD2 degradation at 2.5 to 10 uM incubated for 48 hrs by Western blot analysis", "assay_type": "cell-based", "conditions": "dose 2.5-10 µM", "procedure,_shortened": "(§2)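 293FT cells (DMEM, 10% FBS) were treated with DMSO or compound at the indicated concentrations for 48 h. NSD2 was detected by Western blot of NP-40 lysates with GAPDH as loading control. Blots are representative of at least two independent experiments.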"}, "[6]": {"target": "T3, Histone-lysine N-methyltransferase NSD2 (Homo sapiens, UniProt O96028)", "T3 sequence (O96028 whole entry)": "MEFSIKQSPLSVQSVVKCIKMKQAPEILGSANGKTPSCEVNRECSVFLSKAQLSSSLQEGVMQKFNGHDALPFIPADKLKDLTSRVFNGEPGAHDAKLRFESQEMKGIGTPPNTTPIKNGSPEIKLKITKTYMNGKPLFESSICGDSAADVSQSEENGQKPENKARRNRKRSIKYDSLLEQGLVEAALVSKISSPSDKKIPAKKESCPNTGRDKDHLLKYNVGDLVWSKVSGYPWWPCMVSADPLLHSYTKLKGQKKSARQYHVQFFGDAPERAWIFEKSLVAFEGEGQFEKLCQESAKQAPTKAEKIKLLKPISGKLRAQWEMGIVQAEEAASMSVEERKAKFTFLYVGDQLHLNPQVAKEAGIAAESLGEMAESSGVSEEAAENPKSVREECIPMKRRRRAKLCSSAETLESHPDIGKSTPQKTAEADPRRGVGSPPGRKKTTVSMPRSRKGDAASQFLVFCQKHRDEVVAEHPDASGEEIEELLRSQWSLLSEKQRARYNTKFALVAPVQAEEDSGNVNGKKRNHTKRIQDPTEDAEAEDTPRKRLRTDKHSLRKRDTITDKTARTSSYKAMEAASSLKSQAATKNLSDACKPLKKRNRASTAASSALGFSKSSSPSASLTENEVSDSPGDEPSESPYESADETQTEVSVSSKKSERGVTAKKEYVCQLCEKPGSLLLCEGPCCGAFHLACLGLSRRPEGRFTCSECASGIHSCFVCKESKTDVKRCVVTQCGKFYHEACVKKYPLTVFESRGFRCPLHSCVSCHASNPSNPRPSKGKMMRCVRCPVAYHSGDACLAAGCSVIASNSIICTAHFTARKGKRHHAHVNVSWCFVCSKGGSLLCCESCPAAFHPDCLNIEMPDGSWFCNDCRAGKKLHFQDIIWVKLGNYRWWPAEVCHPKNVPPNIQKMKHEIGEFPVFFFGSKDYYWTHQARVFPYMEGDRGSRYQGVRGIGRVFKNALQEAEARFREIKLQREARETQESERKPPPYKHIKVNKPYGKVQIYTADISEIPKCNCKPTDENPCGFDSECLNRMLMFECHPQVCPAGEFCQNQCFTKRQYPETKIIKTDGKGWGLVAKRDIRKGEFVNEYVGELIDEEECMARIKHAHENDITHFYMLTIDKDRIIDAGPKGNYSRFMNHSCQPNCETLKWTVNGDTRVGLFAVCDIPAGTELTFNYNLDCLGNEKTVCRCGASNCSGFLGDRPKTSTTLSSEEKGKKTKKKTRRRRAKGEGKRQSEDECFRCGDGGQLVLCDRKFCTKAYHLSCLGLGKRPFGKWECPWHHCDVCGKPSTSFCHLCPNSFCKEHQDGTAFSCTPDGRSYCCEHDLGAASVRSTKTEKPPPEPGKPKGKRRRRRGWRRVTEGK", "test": "Binding affinity to N-terminal GST-tagged human NSD2 PWWP1 domain (208 to 369 residues) expressed in Escherichia coli […] (DE3) cells assessed as dissociation constant by isothermal titration calorimetry assay"}, "[7]": {"target": "T4, Protein cereblon/Histone-lysine N-methyltransferase NSD2 (Homo sapiens, UniProt O96028+Q96SW2)", "test": "Protac activity at CRBN E3 ligase/ NSD2 PWWP1 domain (208 to 369 residues) in HEK293FT cells assessed as induction of NSD2 degradation at 2.5 to 10 uM incubated for 48 hrs by Western blot analysis", "assay_type": "cell-based", "conditions": "dose 2.5-10 µM", "procedure,_shortened": "as §2"}, "[8]": {"target": "T4, Protein cereblon/Histone-lysine N-methyltransferase NSD2", "test": "Protac activity at CRBN E3 ligase/ NSD2 PWWP1 domain (208 to 369 residues) in HEK293FT cells assessed as induction of NSD2 degradation incubated for 48 hrs by Western blot analysis", "assay_type": "cell-based", "procedure,_shortened": "as §2"}, "[9]": {"target": "T4, Protein cereblon/Histone-lysine N-methyltransferase NSD2", "test": "Protac activity at CRBN E3 ligase/ NSD2 PWWP1 domain (208 to 369 residues) in HEK293FT cells assessed as induction of NSD2 degradation by measuring maximal efficacy at 0.5 to 10 uM incubated for 48 hrs by Western blot analysis relative to control", "assay_type": "cell-based", "conditions": "dose 0.5-10 µM", "procedure,_shortened": "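293FT cells were exposed to 0.5–10 μM for 48 h. NSD2 was immunoblotted with GAPDH as loading control and band intensity quantified by densitometry to derive DC50 and Dmax. Results are mean ± SD of two independent experiments.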"}, "[10]": {"target": "T4, Protein cereblon/Histone-lysine N-methyltransferase NSD2", "test": "Protac activity at CRBN E3 ligase/ NSD2 PWWP1 domain (208 to 369 residues) in HEK293FT cells assessed as induction of NSD2 degradation 5 uM by Western blot analysis", "assay_type": "cell-based", "conditions": "time 0-72 hrs, TDE = time-dependent effect", "procedure,_shortened": "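293FT cells were treated at 5 μM for 0, 12, 24, 36, 48 or 72 h. Lysates were made in 50 mM Tris-HCl pH 8.0, 150 mM NaCl, 1% NP-40, and NSD2 was immunoblotted with GAPDH as loading control.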"}, "[11]": {"target": "T4, Protein cereblon/Histone-lysine N-methyltransferase NSD2", "test": "Protac activity at CRBN/NSD2 PWWP1 domain (208 to 369 residues) in wild type HEK293FT cells assessed as induction of NSD2 degradation at 0.5 to 10 uM incubated for 48 hrs by Western blot analysis", "assay_type": "cell-based", "conditions": "dose 0.5-10 µM", "procedure,_shortened": "(§3)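 Wild-type 293FT cells, alongside a CRISPR-Cas9 CRBN-knockout 293FT line, were treated across a concentration range for 48 h. NSD2, IKZF3 and CRBN were immunoblotted with GAPDH as loading control, representative of at least two independent experiments.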"}, "[12]": {"target": "T2, Protein cereblon/Zinc finger protein Aiolos (Homo sapiens)", "test": "Protac activity at CRBN/IKZF3 in wild type HEK293FT cells assessed as induction of IKZF3 degradation at 0.5 to 10 uM incubated for 48 hrs by Western blot analysis", "assay_type": "cell-based", "conditions": "dose 0.5-10 µM", "procedure,_shortened": "as §3"}, "[13]": {"test": "Cmax in Swiss albino mouse at 50 mg/kg, ip by LC-MS/MS analysis", "assay_type": "ADME, organism-based", "design": "dose 50 mg/kg, route ip", "conditions": "in vivo", "procedure,_shortened": "(§4)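 Three male Swiss albino mice received a single 50 mg/kg intraperitoneal dose as a solution in 5% NMP/45% propylene glycol/50% PEG-400 (v/v). Blood was drawn at 0.5, 2 and 8 h and plasma stored at −70 °C. Plasma levels were measured by LC–MS/MS (LLOQ 5.14 ng/mL), reported as mean ± SD of three mice; mice were watched for clinical signs.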"}, "KMS-11": {"tested_on": "KMS-11", "test": "Antiproliferative activity against human KMS-11 cells assessed as inhibition of cell growth at 2.5 uM incubated for 8 days by automated TC10 cell counter based analysis", "assay_type": "functional", "conditions": "time 8.0 day", "procedure,_shortened": "(§5)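 KMS11 or H929 cells (RPMI 1640, 10% FBS) seeded at 0.5 million per well in triplicate, treated with 2.5 μM or DMSO for 8 days. Compound-containing medium replaced every 2 days; cells diluted periodically to stay below 1 × 10^6/mL. Viability given relative to DMSO control as mean ± SD (n = 3).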"}, "NCI-H929": {"tested_on": "NCI-H929", "test": "Antiproliferative activity against human NCI-H929 cells assessed as inhibition of cell growth at 2.5 uM incubated for 8 days by automated TC10 cell counter based analysis", "assay_type": "functional", "conditions": "time 8.0 day", "procedure,_shortened": "as §5"}, "[14]": {"test": "Tmax in Swiss albino mouse at 50 mg/kg, ip by LC-MS/MS analysis", "assay_type": "ADME, organism-based", "conditions": "in vivo", "procedure,_shortened": "as §4"}, "[15]": {"test": "Drug concentration in Swiss albino mouse plasma at 50 mg/kg, ip measured after 8 hrs by LC-MS/MS analysis", "assay_type": "ADME, organism-based", "procedure,_shortened": "as §4"}, "[16]": {"test": "Toxicity in Swiss albino mouse assessed as clinical signs of toxicity at 50 mg/kg, ip administered for 8 hrs", "assay_type": "organism-based", "conditions": "in vivo", "procedure,_shortened": "as §4"}},
  "note": "Active and inactive are the calls of the source. The rule behind the calls is not given here.",
  "data": [
    {"smiles": "CC(C)N(Cc1ccc(C(=O)Nc2ccc(OCCCNC(=O)CNc3cccc4c3C(=O)N(C3CCC(=O)NC3=O)C4=O)cn2)cc1)C(=O)c1ccc2c(c1)OCC(=O)N2", "note": "(stereo not drawn)", "values": [
      {"measurement": "Activity", "setting": "[1]", "value": "Active"},
      {"measurement": "Activity", "setting": "[2]", "value": "Active"},
      {"measurement": "Activity", "setting": "[3]", "value": "Active"},
      {"measurement": "Activity", "setting": "[4]", "value": "Active"}
    ]},
    {"smiles": "Cc1ncsc1-c1ccc(CNC(=O)[C@@H]2C[C@@H](O)CN2C(=O)[C@@H](NC(=O)CCOCCOCCNC(=O)c2ccc(NC(=O)c3ccc(CN(C(=O)c4ccc5c(c4)OCC(=O)N5)C4CC4)cc3)cc2)C(C)(C)C)cc1", "values": [
      {"measurement": "Activity", "setting": "[5]", "value": "Active"}
    ]},
    {"smiles": "CN1C(=O)CCC(N2C(=O)c3cccc(NCC(=O)NCCCOc4ccc(NC(=O)c5ccc(CN(C(=O)c6ccc7c(c6)OCC(=O)N7)C6CC6)cc5)nc4)c3C2=O)C1=O", "note": "(stereo not drawn)", "values": [
      {"measurement": "Kd", "setting": "[6]", "value": 900, "unit": "nM"}
    ]},
    {"smiles": "O=C(CNc1cccc2c1C(=O)N(C1CCC(=O)NC1=O)C2=O)NCCCOc1ccc(NC(=O)c2ccc(CN(C(=O)c3ccc4c(c3)OCC(=O)N4)C3CC3)cc2)nc1", "note": "(stereo not drawn)", "values": [
      {"measurement": "Activity", "setting": "[7]", "value": "Active"},
      {"measurement": "Kd", "setting": "[6]", "value": 1100, "unit": "nM"},
      {"measurement": "DC50", "setting": "[8]", "value": 5200, "unit": "nM"},
      {"measurement": "Emax", "setting": "[9]", "value": "> 82", "unit": "%"},
      {"measurement": "Activity", "setting": "[10]", "value": "Tde"},
      {"measurement": "Activity", "setting": "[1]", "value": "Active"},
      {"measurement": "Activity", "setting": "[2]", "value": "Active"},
      {"measurement": "Activity", "setting": "[3]", "value": "Active"},
      {"measurement": "Activity", "setting": "[4]", "value": "Active"},
      {"measurement": "Activity", "setting": "[11]", "value": "Active"},
      {"measurement": "Activity", "setting": "[12]", "value": "Active"},
      {"measurement": "Cmax", "setting": "[13]", "value": 1350, "unit": "nM"},
      {"measurement": "inhibition", "setting": "KMS-11", "value": "Active"},
      {"measurement": "inhibition", "setting": "NCI-H929", "value": "Active"},
      {"measurement": "Tmax", "setting": "[14]", "value": 30, "unit": "min"},
      {"measurement": "concentration at 8 h", "setting": "[15]", "value": 980, "unit": "nM"},
      {"measurement": "Activity", "setting": "[16]", "value": "Non-Toxic"}
    ]}
  ]
}
